ChEMBL document CHEMBL3286166, “Structure-activity relationships of the truncated norzoanthamines exhibiting collagen protection toward anti-osteoporotic activity” (Bioorg Med Chem, 2014)

Species on record: Rattus norvegicus
Experiment: Binding affinity to rat tail type 1 collagen assessed as collagen protection activity against Clostridium histolyticum collagenase-mediated digestion at 10 uM after 180 mins by Sirius red dye based microplate reader analysis relative to norzoanthamine
Summary of the method: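 Acid-solubilized rat tail type I collagen diluted to 1.11 mg/mL in 50 mM Tris (pH 7.4) with 100 mM NaCl and 5 mM CaCl₂. Compound in the same buffer added, 5 min at 37 °C. Digestion started with 2 mg/mL Clostridium histolyticum collagenase at 37 °C. Aliquots at 30–180 min stained with Sirius red, 30 min room temperature, then centrifuged. Remaining collagen at 180 min normalized to norzoanthamine; buffer-only negative control; up to five samples per test.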

Question: With `COCCN1CCC[C@@]2(C)[C@]3(C)CCC[C@]12OC(=O)C3` as the molecule, how does the Activity read?
Answer: 15%

Question: For `C[C@H]1C[C@@H]2CN3[C@](CC[C@@]4(C)[C@]5(C)CCC[C@]34OC(=O)C5)(C1)O2`, which Activity is on record?
Answer: 100%

Question: How did the Activity turn out when `COC(=O)c1cccc(CN2C[C@H]3C[C@H](C)C[C@@H]2O3)c1` was run?
Answer: 25%

Question: `COC(=O)c1ccccc1-c1ccc(CN2C[C@H]3C[C@H](C)C[C@@H]2O3)cc1` was tested. Which Activity did it give?
Answer: 25%

Question: With `CCCCN1CCC[C@@]2(C)[C@]3(C)CCC[C@]12OC(=O)C3` as the molecule, how does the Activity read?
Answer: 17%

Question: Which Activity does the source give for `CCCCc1ccc(CN2C[C@H]3C[C@H](C)C[C@@H]2O3)cc1` here?
Answer: 45%

Question: With `C[C@H]1C[C@@H]2CN(C(=O)OC(C)(C)C)[C@H](C1)O2` as the molecule, how does the Activity read?
Answer: 23%

Question: How did the Activity turn out when `C[C@H]1C[C@@H]2CN[C@H](C1)O2` was run?
Answer: 31%

Question: Which Activity does the source give for `C[C@H]1C[C@@H]2CN3C4=CCCC[C@]4(C)CC[C@@]3(C1)O2` here?
Answer: 31%

Question: With `C[C@H]1C[C@@H]2CN(Cc3ccccc3)[C@H](C1)O2` as the molecule, how does the Activity read?
Answer: 47%

Question: For `C[C@@H]1C[C@H]2CN3[C@@](CC[C@]4(C)[C@@]5(C)CCC[C@@]34OC(=O)C5)(C1)O2`, which Activity is on record?
Answer: 76%

Question: Which Activity does the source give for `C[C@H]1C[C@@H]2CN(Cc3ccc4ccccc4c3)[C@H](C1)O2` here?
Answer: 65%

Question: How did the Activity turn out when `COC(=O)C[C@@]1(C)[C@H]2C(=O)C[C@@H]3C(=O)C=C(C)C[C@H]3[C@]2(C)C=C2N3C[C@H]4C[C@H](C)C[C@]3(CC[C@]21C)O4` was run?
Answer: 5%

Question: How did the Activity turn out when `C[C@@]12CCC[C@]3(OC(=O)C1)N(Cc1ccccc1)CCC[C@@]23C` was run?
Answer: 11%

Question: For `C[C@H]1C[C@@H]2CN(Cc3ccc(-c4ccccc4)cc3)[C@H](C1)O2`, which Activity is on record?
Answer: 20%
